# Assays:
# [1] = tested on: Middle East respiratory syndrome-related coronavirus; assay: Antiviral activity against MERS-CoV KOR/KNIH/002_05_2015 infected in African green monkey Vero cells expressing viral spike protein by immunofluorescence assay; format: functional, organism-based; details: KOR/KNIH/002_05_2015, Vero
# Vero = assay: (§1) Cytotoxicity against African green monkey Vero cells assessed as reduction in cell viability; format: cell-based; details: chlorocebus sabaeus, vero
# [2] = as §1; format: cell-based; details: chlorocebus sabaeus, Vero cells
# [3] = Metabolic stability in human microsomes assessed as parent compound remaining measured after 30 mins; format: ADME, Microsome; details: read-out: Stability
# [4] = Metabolic stability in rat microsomes assessed as parent compound remaining measured after 30 mins; format: ADME, Microsome; details: read-out: Stability
# [5] = Metabolic stability in mouse microsomes assessed as parent compound remaining measured after 30 mins; format: ADME, Microsome; details: read-out: Stability
# [6] = biological target: Voltage-gated inwardly rectifying potassium channel KCNH2 (Homo sapiens, UniProt Q12809); assay: Binding affinity to human ERG
# HFL1 = assay: Cytotoxicity against human HFL1 cells assessed as reduction in cell viability; format: cell-based
# L929 = assay: Cytotoxicity against mouse L929 cells assessed as reduction in cell viability; format: cell-based
# NIH3T3 = assay: Cytotoxicity against mouse NIH/3T3 cells assessed as reduction in cell viability; format: cell-based
# CHO-K1 = assay: Cytotoxicity against CHOK1 cells assessed as reduction in cell viability; format: cell-based; details: Cricetulus griseus
# [7] = Cmax in rat at 5 mg/kg, po; format: ADME, organism-based; design: dose 5 mg/kg, route oral; details: in vivo
# In short: (§2)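 Rats given single doses, 2 mg/kg intravenously or 5 mg/kg orally, with three animals per route (n = 3). Each parameter is taken from three determinations.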
# [8] = Half life in rat at 2 mg/kg, iv; format: ADME, organism-based; details: in vivo
# [9] = AUC (0 to 24 hrs) in rat at 2 mg/kg, iv; format: ADME, organism-based; design: time < 24 hr, dose 2 mg/kg, route intravenous; details: in vivo; in short: as §2
# [10] = AUC (0 to infinity) in rat at 2 mg/kg, iv; format: ADME, organism-based; design: dose 2 mg/kg, route intravenous, time infinity; details: in vivo; in short: as §2
# [11] = Clearance in rat at 2 mg/kg, iv; format: ADME, organism-based; details: in vivo; in short: as §2
# [12] = Oral bioavailability in rat at 5 mg/kg; format: ADME, organism-based; details: in vivo
# In short: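 Rats dosed at 5 mg/kg p.o., with comparison i.v. dosing at 2 mg/kg; n = 3 per route, three determinations.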
# Chain of Voltage-gated inwardly rectifying potassium channel KCNH2 (Q12809 whole entry): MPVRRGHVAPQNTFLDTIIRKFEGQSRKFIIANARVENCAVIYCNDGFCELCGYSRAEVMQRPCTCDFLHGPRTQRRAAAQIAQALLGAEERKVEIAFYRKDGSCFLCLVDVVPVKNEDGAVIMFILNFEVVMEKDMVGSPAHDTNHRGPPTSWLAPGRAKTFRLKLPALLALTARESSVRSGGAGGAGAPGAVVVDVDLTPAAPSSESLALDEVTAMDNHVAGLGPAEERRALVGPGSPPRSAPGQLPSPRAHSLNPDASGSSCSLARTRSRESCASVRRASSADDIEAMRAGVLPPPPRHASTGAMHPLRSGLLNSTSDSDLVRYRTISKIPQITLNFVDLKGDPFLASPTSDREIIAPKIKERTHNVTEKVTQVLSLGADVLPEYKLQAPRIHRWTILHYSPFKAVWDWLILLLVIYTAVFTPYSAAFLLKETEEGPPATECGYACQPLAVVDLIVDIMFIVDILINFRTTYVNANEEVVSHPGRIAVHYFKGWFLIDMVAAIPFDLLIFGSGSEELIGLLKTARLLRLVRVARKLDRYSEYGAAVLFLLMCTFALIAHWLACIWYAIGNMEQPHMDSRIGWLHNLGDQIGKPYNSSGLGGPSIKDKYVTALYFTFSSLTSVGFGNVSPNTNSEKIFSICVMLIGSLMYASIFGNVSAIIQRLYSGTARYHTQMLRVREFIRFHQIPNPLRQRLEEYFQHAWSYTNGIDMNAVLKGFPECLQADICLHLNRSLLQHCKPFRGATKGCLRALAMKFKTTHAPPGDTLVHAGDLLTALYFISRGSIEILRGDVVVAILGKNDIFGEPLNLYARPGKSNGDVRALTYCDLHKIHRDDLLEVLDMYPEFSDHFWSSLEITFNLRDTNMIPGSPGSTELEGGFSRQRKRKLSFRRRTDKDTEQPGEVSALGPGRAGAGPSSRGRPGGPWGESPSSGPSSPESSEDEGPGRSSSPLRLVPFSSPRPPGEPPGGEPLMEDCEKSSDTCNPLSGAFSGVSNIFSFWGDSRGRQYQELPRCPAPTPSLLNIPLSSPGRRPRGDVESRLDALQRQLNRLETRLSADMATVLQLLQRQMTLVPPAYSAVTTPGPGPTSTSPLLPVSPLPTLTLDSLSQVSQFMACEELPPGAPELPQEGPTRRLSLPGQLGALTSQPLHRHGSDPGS
SMILES,IC50 [1],CC50 (Vero),further results
CC(=O)c1c(Nc2ccc(Br)cc2)[nH]c2c(F)cc(F)cc2c1=O,1.13 µM,> 25 µM,–
CC(=O)c1c(Nc2ccc(F)c(F)c2F)[nH]c2c(F)cc(F)cc2c1=O,0.53 µM,> 25 µM,–
CCCCNc1[nH]c2c(F)cc(F)cc2c(=O)c1C(C)=O,> 25 µM,> 25 µM,–
CC(=O)c1c(NCc2ccc(F)cc2)[nH]c2c(F)cc(F)cc2c1=O,17.6 µM,> 25 µM,–
CC(=O)c1c(OCc2ccc(Cl)c(Cl)c2)[nH]c2c(F)cc(F)cc2c1=O,7.8 µM,> 25 µM,–
CC(=O)c1c(Nc2ccc(Cl)cc2)[nH]c2c(F)cc(F)cc2c1=O,1.44 µM,> 25 µM,–
COc1ccc(Nc2[nH]c3c(F)cc(F)cc3c(=O)c2C(C)=O)cc1,> 25 µM,> 25 µM,–
CC(C)C(=O)c1c(Nc2ccc(F)cc2F)[nH]c2c(Cl)cc(Cl)c(Cl)c2c1=O,0.129 µM,–,CC50 [2]: > 25 µM
CC(=O)c1c(N2CCCCC2)[nH]c2c(F)cc(F)cc2c1=O,> 25 µM,> 25 µM,–
CC(C)C(=O)c1c(Nc2ccc(F)cc2F)[nH]c2c(F)cc(F)cc2c1=O,0.79 µM,> 25 µM,–
CC(=O)c1c(N2CCOCC2)[nH]c2c(F)cc(F)cc2c1=O,> 25 µM,> 25 µM,–
CC(=O)c1c(NC(C)C)[nH]c2c(C(F)(F)F)cc(Cl)cc2c1=O,0.77 µM,> 25 µM,–
CC(=O)c1c(NC(C)C)[nH]c2c(C(C)C)cccc2c1=O,> 25 µM,–,–
CC(C)C(=O)c1c(Nc2ccc(F)c(F)c2F)[nH]c2c(F)cc(F)cc2c1=O,0.086 µM,> 25 µM,remaining at 0.5 h [3]: 52%; remaining at 0.5 h [4]: 44%; remaining at 0.5 h [5]: 35%; IC50 [6]: 6.9 µM; IC50 (HFL1): 15.6 µM; IC50 (L929): 15.8 µM; IC50 (NIH3T3): 65.6 µM; IC50 (CHO-K1): 6.9 µM; Cmax [7]: 2320 ng/mL; half-life [8]: 4.6 h; AUC [9]: 28300 ng·h/mL; AUC(0-inf) [10]: 28900 ng·h/mL; clearance [11]: 1.17 mL/min/kg; F [12]: 56%
CC(=O)c1c(Nc2ccc(F)cc2F)[nH]c2c(F)cc(Cl)cc2c1=O,0.98 µM,> 25 µM,–
CC(C)Nc1[nH]c2c(C(F)(F)F)cc(Cl)cc2c(=O)c1C(=O)c1ccccc1,> 25 µM,–,–
CC(C)C(=O)c1c(Nc2ccc(F)cc2F)[nH]c2c(C(F)(F)F)cc(Cl)cc2c1=O,0.13 µM,7.3 µM,–
CC(=O)c1c(NCc2ccc(F)cc2F)[nH]c2c(F)cc(F)cc2c1=O,5.9 µM,> 25 µM,–
CC(=O)c1c(Nc2ccc(F)cc2F)[nH]c2c(C(F)(F)F)cc(Cl)cc2c1=O,0.15 µM,7.3 µM,–
CC(=O)c1c(Nc2ccc(F)cc2F)[nH]c2c(F)cc(F)cc2c1=O,1.06 µM,> 25 µM,–
CC(C)C(=O)c1c(Nc2ccc(F)c(F)c2F)[nH]c2c(Cl)ccc(Cl)c2c1=O,0.166 µM,10.9 µM,–
COc1cccc(Nc2[nH]c3c(F)cc(F)cc3c(=O)c2C(C)=O)c1,> 25 µM,> 25 µM,–
CC(=O)c1c(Nc2ccc(F)cc2F)[nH]c2c(Cl)cc(Cl)c(Cl)c2c1=O,0.29 µM,> 25 µM,–
CC(C)C(=O)c1c(Nc2ccc(F)c(F)c2F)[nH]c2c(Cl)cc(Cl)c(Cl)c2c1=O,0.1 µM,6.4 µM,–
CC(=O)c1c(Nc2ccc(F)cc2F)[nH]c2c([N+](=O)[O-])cc(Cl)cc2c1=O,1.16 µM,> 25 µM,–
COc1ccc(CNc2[nH]c3c(F)cc(F)cc3c(=O)c2C(C)=O)cc1,> 25 µM,> 25 µM,–
CC(=O)c1c(NC(C)C)[nH]c2c(C)cc(C)cc2c1=O,> 25 µM,–,–

# Reference: ChEMBL document CHEMBL4311996 (Bioorg Med Chem Lett, 2019)
